Test results taken from ChEMBL document CHEMBL4138139, “Discovery of VU6005649, a CNS Penetrant mGlu7/8 Receptor PAM Derived from a Series of Pyrazolo[1,5-a]pyrimidines” (ACS Med Chem Lett, 2017).

Legend:
[1] = species: Rattus norvegicus; assay: Displacement of [125I] triiodothyronine from thyroid hormone receptor in Sprague-Dawley rat liver membranes at 10 uM after 18 hrs by scintillation counting method relative to control; format: cell membranes; conditions: Membrane
How it was run: (§1)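 Single-concentration screen at 10 μM in an outsourced profiling panel of 68 GPCRs, ion channels and transporters. Activity read out as percent inhibition of specific radioligand binding.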

[2] = target: Alpha-1D adrenergic receptor (Homo sapiens) (UniProt P25100); assay: Displacement of [3H] prazosin from recombinant human alpha1d receptor expressed in HEK293 cell membranes at 10 uM measured after 60 mins by scintillation counting method relative to control; how it was run: as §1
Chain of Alpha-1D adrenergic receptor (Homo sapiens) (P25100 whole entry): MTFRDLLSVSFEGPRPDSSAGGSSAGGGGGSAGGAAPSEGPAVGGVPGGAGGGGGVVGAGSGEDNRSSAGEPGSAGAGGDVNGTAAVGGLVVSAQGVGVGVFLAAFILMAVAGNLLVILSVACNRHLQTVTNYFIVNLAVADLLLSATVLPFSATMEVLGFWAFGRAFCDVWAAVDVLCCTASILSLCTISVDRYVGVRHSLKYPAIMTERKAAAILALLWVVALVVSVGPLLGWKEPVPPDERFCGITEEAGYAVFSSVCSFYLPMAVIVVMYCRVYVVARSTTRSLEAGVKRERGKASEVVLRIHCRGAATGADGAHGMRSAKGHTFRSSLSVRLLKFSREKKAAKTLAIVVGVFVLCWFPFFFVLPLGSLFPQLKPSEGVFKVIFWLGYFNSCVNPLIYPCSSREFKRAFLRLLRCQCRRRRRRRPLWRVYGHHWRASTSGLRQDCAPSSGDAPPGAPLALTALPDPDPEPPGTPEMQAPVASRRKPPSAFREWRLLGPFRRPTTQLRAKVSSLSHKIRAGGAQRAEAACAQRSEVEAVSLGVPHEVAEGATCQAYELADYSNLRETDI

[3] = target: Estrogen receptor (Homo sapiens) (UniProt P03372); assay: Displacement of [3H] estradiol from full length human recombinant ERalpha receptor expressed in Sf9 insect cells at 10 uM after 120 mins by scintillation counting method relative to control
[4] = target: Glutamate NMDA receptor (Rattus norvegicus) (UniProt P35439+Q00959+Q00960+Q00961+Q62645+Q8VHN2+Q9R1M7); assay: Displacement of [3H] CGP-39653 from NMDA in Wistar rat cerebral cortical membranes at 10 uM measured after 20 mins by scintillation counting method relative to control; how it was run: as §1
[5] = target: L-type calcium channel, benzothiazepine site (Rattus norvegicus, UniProt P22002+P27732+Q02485); assay: Inhibition of rat L-type calcium channel benzothiazepine site at 10 uM relative to control; format: protein assay
[6] = target: Sigma non-opioid intracellular receptor 1 (Homo sapiens) (UniProt Q99720); assay: Displacement of [3H] haloperidol from sigma1 receptor in human Jurkat cells at 10 uM after 4 hrs by scintillation counting method relative to control; format: cell-based; how it was run: as §1
Chain of Sigma non-opioid intracellular receptor 1 (Homo sapiens) (Q99720 whole entry): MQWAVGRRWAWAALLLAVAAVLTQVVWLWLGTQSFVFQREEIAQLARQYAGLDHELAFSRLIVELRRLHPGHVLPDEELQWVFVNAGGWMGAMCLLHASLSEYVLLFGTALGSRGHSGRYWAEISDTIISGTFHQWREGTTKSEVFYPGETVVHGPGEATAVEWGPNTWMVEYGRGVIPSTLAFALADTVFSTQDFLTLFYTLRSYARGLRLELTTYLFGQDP

[7] = target: Alpha-2A adrenergic receptor (Homo sapiens) (UniProt P08913); assay: Displacement of [3H]rauwolscine from full length human recombinant alpha2a receptor expressed in CHOK1 cells at 10 uM after 60 mins by scintillation counting method relative to control; format: cell-based
How it was run: (§2)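 Single-concentration screen at 10 μM within a commercial lead-profiling panel of 68 GPCRs, ion channels and transporters. Activity read as percent inhibition of specific radioligand binding to each target.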

[8] = target: Prostaglandin E2 receptor EP4 subtype (Homo sapiens) (UniProt P35408); assay: Displacement of [3H] prostaglandin E2 from recombinant human EP4 receptor expressed in rat Chem1 cell membranes at 10 uM measured after 120 mins by scintillation counting method relative to control; how it was run: as §1
[9] = species: Homo sapiens; assay: Displacement of [125I] epibatidine from human nAChR expressed in IMR32 cell membranes at 10 uM after 60 mins by scintillation counting method relative to control; how it was run: as §1
[10] = species: Rattus norvegicus; assay: Displacement of [3H] Idazoxan from imidazoline I2 receptor in Wistar rat brain membranes at 10 uM after 30 mins by scintillation counting method relative to control; format: cell membranes; conditions: Membrane; how it was run: as §1
[11] = target: Cannabinoid receptor 1 (Homo sapiens) (UniProt P21554); assay: Displacement of [3H] SR141716A from recombinant human CB1 receptor expressed in rat Chem1 cell membranes at 10 uM measured after 90 mins by scintillation counting method relative to control; how it was run: as §1
[12] = tested on: Mus musculus; assay: Toxicity in wild-type C57/B6 mouse assessed as sedation at 50 mg/kg, ip; format: organism-based; conditions: in vivo
[13] = target: Alpha-1B adrenergic receptor (Rattus norvegicus) (UniProt P15823); assay: Displacement of [3H] prazosin from Wistar rat alpha1b receptor at 10 uM measured after 60 mins by scintillation counting method relative to control; how it was run: as §1
[14] = Brain to plasma partition coefficient, Kp of the compound in C57BL/6 mouse at 10 mg/kg, ip measured after 360 mins by LC-MS/MS analysis; format: ADME, organism-based; conditions: brain and plasma
How it was run: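 Mice given 10 mg/kg IP; time course out to 6 h with nonserial sampling of plasma and brain at each time point; Kp from brain/plasma levels.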

[15] = target: 5-hydroxytryptamine receptor 3A (Homo sapiens) (UniProt P46098); assay: Displacement of [3H] GR-65630 from full length human recombinant 5-HT3 receptor expressed in HEK293 cell membranes at 10 uM after 60 mins by scintillation counting method relative to control; how it was run: as §1
[16] = target: Beta-2 adrenergic receptor (Homo sapiens) (UniProt P07550); assay: Displacement of [3H] CGP-12177 from recombinant human beta2 receptor expressed in CHO cell membranes co-expressing human NBR1 at 10 uM after 60 mins by scintillation counting method relative to control; how it was run: as §1
Chain of Beta-2 adrenergic receptor (Homo sapiens) (P07550 whole entry, looked up): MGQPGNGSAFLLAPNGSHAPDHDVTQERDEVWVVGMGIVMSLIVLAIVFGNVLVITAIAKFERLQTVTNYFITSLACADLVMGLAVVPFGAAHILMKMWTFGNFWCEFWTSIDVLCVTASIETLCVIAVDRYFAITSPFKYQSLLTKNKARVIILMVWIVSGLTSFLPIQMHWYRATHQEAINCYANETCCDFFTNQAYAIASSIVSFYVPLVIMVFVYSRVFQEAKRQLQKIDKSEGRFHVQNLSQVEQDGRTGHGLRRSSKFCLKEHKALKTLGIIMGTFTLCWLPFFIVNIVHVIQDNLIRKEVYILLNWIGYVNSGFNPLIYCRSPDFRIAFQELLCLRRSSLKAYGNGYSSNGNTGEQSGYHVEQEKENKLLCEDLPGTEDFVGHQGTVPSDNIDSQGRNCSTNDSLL

[17] = target: Interleukin-1 receptor type 1 (Mus musculus) (UniProt P13504); assay: Inhibition of mouse IL-1 receptor at 10 uM relative to control; how it was run: as §2
Chain of Interleukin-1 receptor type 1 (Mus musculus) (P13504 whole entry): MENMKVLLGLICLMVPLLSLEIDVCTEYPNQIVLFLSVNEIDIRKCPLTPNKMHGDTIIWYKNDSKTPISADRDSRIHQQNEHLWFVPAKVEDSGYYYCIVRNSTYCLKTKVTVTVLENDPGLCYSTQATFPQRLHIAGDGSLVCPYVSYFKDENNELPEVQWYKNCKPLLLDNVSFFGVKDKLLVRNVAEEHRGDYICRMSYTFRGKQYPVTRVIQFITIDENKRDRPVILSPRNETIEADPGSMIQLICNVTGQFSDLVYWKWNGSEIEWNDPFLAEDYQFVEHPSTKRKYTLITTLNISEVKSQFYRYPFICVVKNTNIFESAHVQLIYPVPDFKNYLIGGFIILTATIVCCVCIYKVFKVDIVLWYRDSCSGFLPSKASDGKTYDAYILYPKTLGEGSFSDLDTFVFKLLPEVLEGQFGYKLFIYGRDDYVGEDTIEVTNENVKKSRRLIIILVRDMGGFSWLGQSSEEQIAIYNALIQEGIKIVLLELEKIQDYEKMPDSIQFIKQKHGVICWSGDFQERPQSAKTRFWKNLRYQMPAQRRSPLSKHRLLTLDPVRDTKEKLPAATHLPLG

[18] = target: Sodium-dependent noradrenaline transporter (Homo sapiens) (UniProt P23975); assay: Displacement of [125I] RTI-55 from full length human recombinant NET expressed in MDCK cell membranes at 10 uM after 180 mins by scintillation counting method relative to control; how it was run: as §1
[19] = target: Metabotropic glutamate receptor 1 (Rattus norvegicus, UniProt P23385); assay: Positive allosteric modulation of rat mGlu1 receptor expressed in HEK cells assessed as increase in glutamate-induced calcium flux incubated for 142 secs followed by glutamate addition measured after 120 secs by Fluo4-AM dye based fluorescence assay; format: functional, cell-based
Chain of Metabotropic glutamate receptor 1 (P23385 whole entry): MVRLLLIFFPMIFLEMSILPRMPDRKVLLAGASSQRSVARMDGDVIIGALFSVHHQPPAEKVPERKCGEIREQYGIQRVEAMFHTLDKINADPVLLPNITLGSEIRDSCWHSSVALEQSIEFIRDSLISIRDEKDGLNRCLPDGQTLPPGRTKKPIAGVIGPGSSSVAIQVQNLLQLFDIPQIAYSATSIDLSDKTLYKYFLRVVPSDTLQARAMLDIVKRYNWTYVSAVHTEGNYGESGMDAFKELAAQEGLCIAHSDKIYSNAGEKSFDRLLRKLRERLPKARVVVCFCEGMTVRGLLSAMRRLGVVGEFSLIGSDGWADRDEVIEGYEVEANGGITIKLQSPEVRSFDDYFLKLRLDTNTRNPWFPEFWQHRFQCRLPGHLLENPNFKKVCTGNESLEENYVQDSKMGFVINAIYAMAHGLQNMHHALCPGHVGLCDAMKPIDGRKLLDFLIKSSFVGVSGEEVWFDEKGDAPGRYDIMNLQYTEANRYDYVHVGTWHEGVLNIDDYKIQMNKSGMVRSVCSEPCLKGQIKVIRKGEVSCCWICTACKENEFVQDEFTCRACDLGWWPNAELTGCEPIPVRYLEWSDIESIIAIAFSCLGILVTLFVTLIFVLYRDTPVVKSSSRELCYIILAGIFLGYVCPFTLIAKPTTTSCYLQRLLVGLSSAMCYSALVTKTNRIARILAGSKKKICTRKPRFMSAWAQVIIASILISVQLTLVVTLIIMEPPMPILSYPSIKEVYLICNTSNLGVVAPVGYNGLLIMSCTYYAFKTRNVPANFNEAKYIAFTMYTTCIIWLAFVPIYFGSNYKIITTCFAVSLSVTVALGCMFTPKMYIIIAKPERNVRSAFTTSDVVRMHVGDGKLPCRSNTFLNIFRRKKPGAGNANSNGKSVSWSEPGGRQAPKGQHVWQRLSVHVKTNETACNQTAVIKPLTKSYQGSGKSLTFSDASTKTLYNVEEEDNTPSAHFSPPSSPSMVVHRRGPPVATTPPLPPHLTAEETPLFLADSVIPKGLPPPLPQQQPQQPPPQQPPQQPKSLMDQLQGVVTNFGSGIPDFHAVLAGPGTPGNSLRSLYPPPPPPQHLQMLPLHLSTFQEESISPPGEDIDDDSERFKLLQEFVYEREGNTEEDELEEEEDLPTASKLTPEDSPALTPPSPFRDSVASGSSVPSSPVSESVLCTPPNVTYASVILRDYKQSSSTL

[20] = species: Rattus norvegicus; assay: Displacement of [35S] ATP-alphaS from Wistar rat brain P2Y receptor at 10 uM measured after 60 mins by scintillation counting method relative to control; how it was run: as §1
[21] = target: T1, Metabotropic glutamate receptor 6 (Homo sapiens, UniProt O15303); assay: Negative allosteric modulation of human mGlu6 receptor expressed in HEK cells harboring GIRK channel assessed as decrease in glutamate-induced thallium flux incubated for 142 secs followed by glutamate addition measured after 120 secs by Fluo4-AM dye based fluorescence assay; format: functional, cell-based
T1 sequence (O15303 whole entry): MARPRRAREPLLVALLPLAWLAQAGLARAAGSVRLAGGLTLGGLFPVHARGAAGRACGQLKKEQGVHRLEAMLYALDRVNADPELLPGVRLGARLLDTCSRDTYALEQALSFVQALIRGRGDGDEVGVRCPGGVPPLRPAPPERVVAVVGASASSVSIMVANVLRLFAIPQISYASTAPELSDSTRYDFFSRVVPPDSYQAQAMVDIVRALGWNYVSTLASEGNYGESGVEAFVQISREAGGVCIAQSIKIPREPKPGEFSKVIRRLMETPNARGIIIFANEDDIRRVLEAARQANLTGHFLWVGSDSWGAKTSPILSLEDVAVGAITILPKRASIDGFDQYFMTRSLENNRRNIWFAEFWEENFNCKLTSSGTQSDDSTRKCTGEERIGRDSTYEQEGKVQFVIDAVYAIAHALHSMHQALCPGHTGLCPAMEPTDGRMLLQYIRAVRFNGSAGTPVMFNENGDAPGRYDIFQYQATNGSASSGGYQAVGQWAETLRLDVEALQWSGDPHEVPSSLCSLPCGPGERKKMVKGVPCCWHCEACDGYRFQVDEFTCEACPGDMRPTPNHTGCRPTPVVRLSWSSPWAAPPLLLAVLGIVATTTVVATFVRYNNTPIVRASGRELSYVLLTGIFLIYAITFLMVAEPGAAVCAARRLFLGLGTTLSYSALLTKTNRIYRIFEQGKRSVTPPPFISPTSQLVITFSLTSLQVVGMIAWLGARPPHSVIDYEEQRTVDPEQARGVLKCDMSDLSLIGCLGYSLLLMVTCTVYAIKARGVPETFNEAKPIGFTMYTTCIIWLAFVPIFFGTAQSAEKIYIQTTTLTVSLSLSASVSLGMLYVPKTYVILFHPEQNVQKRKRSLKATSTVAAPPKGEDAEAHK

[22] = species: Rattus norvegicus; assay: Displacement of [3H] Rolipram from PDE4 receptor rolipram binding site in Wistar rat brain membranes at 10 uM after 60 mins by scintillation counting method relative to control; format: cell membranes; conditions: Membrane; how it was run: as §1
[23] = target: T1, Metabotropic glutamate receptor 6; assay: Positive allosteric modulation of human mGlu6 receptor expressed in HEK cells assessed as increase in glutamate-induced calcium flux incubated for 142 secs followed by glutamate addition measured after 120 secs by Fluo4-AM dye based fluorescence assay; format: functional, cell-based
[24] = target: Endothelin receptor type B (Homo sapiens) (UniProt P24530); assay: Displacement of [125I] endothelin-1 from recombinant human ETB receptor expressed in CHOK1 cell membranes at 10 uM after 120 mins by scintillation counting method relative to control; how it was run: as §1
[25] = target: Adenosine receptor A2a (Homo sapiens) (UniProt P29274); assay: Displacement of [3H] CGS-21680 from full length human recombinant A2a receptor expressed in HEK293 cell membranes at 10 uM after 90 mins by scintillation counting method relative to control; how it was run: as §1
Chain of Adenosine receptor A2a (Homo sapiens) (P29274 whole entry): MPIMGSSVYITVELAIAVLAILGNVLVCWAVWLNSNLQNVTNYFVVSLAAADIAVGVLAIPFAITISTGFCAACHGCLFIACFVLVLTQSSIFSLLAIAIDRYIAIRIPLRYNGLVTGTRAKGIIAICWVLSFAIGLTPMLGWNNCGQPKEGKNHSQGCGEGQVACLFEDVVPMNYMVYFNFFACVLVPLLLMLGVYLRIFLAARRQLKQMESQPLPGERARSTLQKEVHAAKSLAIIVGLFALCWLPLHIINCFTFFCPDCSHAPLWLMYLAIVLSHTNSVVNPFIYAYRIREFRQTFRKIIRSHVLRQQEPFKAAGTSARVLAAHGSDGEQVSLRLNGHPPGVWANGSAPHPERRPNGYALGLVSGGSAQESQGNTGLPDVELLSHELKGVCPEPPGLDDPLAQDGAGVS

[26] = target: Kappa-type opioid receptor (Homo sapiens) (UniProt P41145); assay: Displacement of [3H] diprenorphine from recombinant human kappa opioid receptor expressed in HEK293 cell membranes at 10 uM after 60 mins by scintillation counting method relative to control; how it was run: as §1
Chain of Kappa-type opioid receptor (Homo sapiens) (P41145 whole entry): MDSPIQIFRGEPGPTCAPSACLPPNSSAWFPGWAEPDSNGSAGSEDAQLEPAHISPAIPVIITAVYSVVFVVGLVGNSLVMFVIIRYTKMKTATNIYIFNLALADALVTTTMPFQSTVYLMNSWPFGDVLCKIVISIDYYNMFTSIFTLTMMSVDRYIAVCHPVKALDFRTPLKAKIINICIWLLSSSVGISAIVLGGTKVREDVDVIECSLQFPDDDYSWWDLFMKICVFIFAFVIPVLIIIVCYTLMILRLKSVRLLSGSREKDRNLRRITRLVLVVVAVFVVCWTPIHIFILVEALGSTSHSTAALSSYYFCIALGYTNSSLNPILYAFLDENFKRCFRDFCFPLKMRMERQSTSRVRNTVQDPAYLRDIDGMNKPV

[27] = target: Cytochrome P450 2D6 (Homo sapiens, UniProt P10635); assay: Inhibition of CYP2D6 in human liver microsomes using dextromethorphan as substrate preincubated for 15 mins followed by NADPH addition measured after 8 mins by LC-MS/MS analysis; format: ADME

What does the source list for `COc1ccc(-c2c(C)nn3c(C(F)(F)F)cc(C)nc23)c(F)c1F`?
inhibition [1]: < 50%; inhibition [2]: < 50%; inhibition [3]: < 50%; inhibition [4]: < 50%; inhibition at 10 µM [5]: < 50%; inhibition [6]: < 50%; inhibition [7]: < 50%; inhibition [8]: < 50%; inhibition [9]: < 50%; inhibition [10]: < 50%; inhibition [11]: < 50%; Activity [12]: Toxic; inhibition [13]: < 50%; Kp at 6 h [14]: 1.1; inhibition [15]: < 50%; inhibition [16]: < 50%; inhibition [17]: < 50%; inhibition [18]: < 50%; EC50 [19]: > 10 µM; inhibition [20]: < 50%; IC50 [21]: > 10 µM; inhibition [22]: < 50%; EC50 [23]: > 10 µM; inhibition [24]: < 50%; inhibition [25]: < 50%; inhibition [26]: < 50%; IC50 [27]: > 30 µM
